Source: ChEMBL document CHEMBL4376885 (J Med Chem, 2020)

What was measured:
[1] = tested on: Human immunodeficiency virus 1; test: Antiviral activity against HIV1 3B infected in human MT4 cells assessed as protection against virus-induced cytopathic effect incubated for 5 days by MTT assay; assay type: functional, organism-based; conditions: Human immunodeficiency virus 1, 3B, MT4, 120 h
[2] = tested on: Human immunodeficiency virus 1; test: Antiviral activity against NNRTI-resistant HIV1 RES056 containing reverse transcriptase K103N+Y181C mutant infected in human MT4 cells assessed as protection against virus-induced cytopathic effect incubated for 5 days by MTT assay; assay type: functional, organism-based; conditions: Human immunodeficiency virus 1, RES056, MT4, 120 h
[3] = tested on: Human immunodeficiency virus 1; test: Antiviral activity against HIV1 containing reverse transcriptase L100I mutant infected in human MT4 cells assessed as protection against virus-induced cytopathic effect incubated for 5 days by MTT assay; assay type: functional, organism-based; conditions: Human immunodeficiency virus 1, MT4, 120 h
[4] = tested on: Human immunodeficiency virus 1; test: Antiviral activity against HIV1 containing reverse transcriptase K103N mutant infected in human MT4 cells assessed as protection against virus-induced cytopathic effect incubated for 5 days by MTT assay; assay type: functional, organism-based; conditions: Human immunodeficiency virus 1, MT4, 120 h
[5] = tested on: Human immunodeficiency virus 1; test: Antiviral activity against HIV1 containing reverse transcriptase Y181C mutant infected in human MT4 cells assessed as protection against virus-induced cytopathic effect incubated for 5 days by MTT assay; assay type: functional, organism-based; conditions: Human immunodeficiency virus 1, MT4, 120 h
[6] = tested on: Human immunodeficiency virus 1; test: Antiviral activity against HIV1 containing reverse transcriptase Y188L mutant infected in human MT4 cells assessed as protection against virus-induced cytopathic effect incubated for 5 days by MTT assay; assay type: functional, organism-based; conditions: Human immunodeficiency virus 1, MT4, 120 h
[7] = tested on: Human immunodeficiency virus 1; test: Antiviral activity against HIV1 containing reverse transcriptase E138K mutant infected in human MT4 cells assessed as protection against virus-induced cytopathic effect incubated for 5 days by MTT assay; assay type: functional, organism-based; conditions: Human immunodeficiency virus 1, MT4, 120 h
[8] = tested on: Human immunodeficiency virus 1; test: Antiviral activity against HIV1 containing reverse transcriptase F227L+V106A mutant infected in human MT4 cells assessed as protection against virus-induced cytopathic effect incubated for 5 days by MTT assay; assay type: functional, organism-based; conditions: Human immunodeficiency virus 1, MT4, 120 h
[9] = biological target: Cytochrome P450 2D6 (Homo sapiens, UniProt P10635); test: Inhibition of CYP2D6 in human liver microsomes using dextromethorphan substrate in presence of NADPH incubated for 10 mins; assay type: ADME
Chain of Cytochrome P450 2D6 (P10635 whole entry): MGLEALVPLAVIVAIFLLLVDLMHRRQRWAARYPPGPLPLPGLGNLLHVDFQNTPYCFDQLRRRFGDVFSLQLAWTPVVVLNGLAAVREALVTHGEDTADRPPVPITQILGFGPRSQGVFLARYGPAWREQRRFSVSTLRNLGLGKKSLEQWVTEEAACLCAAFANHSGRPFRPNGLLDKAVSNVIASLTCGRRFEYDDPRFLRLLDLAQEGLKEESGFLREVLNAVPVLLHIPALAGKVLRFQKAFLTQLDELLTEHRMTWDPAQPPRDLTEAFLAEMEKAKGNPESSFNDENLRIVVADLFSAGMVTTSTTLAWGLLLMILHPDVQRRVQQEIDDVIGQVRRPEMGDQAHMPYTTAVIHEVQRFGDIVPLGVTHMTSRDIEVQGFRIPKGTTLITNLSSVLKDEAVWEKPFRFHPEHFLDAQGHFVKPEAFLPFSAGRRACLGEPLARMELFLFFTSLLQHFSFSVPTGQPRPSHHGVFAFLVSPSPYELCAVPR

[10] = Toxicity in Kunming mouse assessed as induction of mortality at 2000 mg/kg, po administered as single dose measured during 7 days post dose; assay type: organism-based; conditions: in vivo, 168 h
Method in brief: (§1)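 Kunming mice received a single oral 2000 mg/kg dose and were followed for 7 days alongside an untreated control group. Mortality, poisoning symptoms and behaviour were recorded, and relative body-weight change was tracked.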

[11] = Toxicity in Kunming mouse assessed as induction of poisoning symptoms at 2000 mg/kg, po administered as single dose measured during 7 days post dose; assay type: organism-based; conditions: in vivo, 168 h; method in brief: as §1
[12] = Toxicity in Kunming mouse assessed as induction of abnormal behaviors at 2000 mg/kg, po administered as single dose measured during 7 days post dose; assay type: organism-based; conditions: in vivo, 168 h; method in brief: as §1
[13] = Toxicity in Kunming mouse assessed as induction of body weight changes at 2000 mg/kg, po administered as single dose measured during 7 days post dose; assay type: organism-based; conditions: in vivo, 168 h; method in brief: as §1
[14] = Tmax in Wistar rat at 2 mg/kg, iv by LC-MS/MS analysis; assay type: ADME, organism-based; conditions: in vivo
Method in brief: (§2)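 Single dose, intravenous at 2 mg/kg or oral at 10 mg/kg, in Wistar rats and Kunming mice.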

[15] = Tmax in Wistar rat at 10 mg/kg, po by LC-MS/MS analysis; assay type: ADME, organism-based; conditions: in vivo; method in brief: as §2
[16] = Tmax in Kunming mouse at 2 mg/kg, iv by LC-MS/MS analysis; assay type: ADME, organism-based; conditions: in vivo; method in brief: as §2
[17] = Tmax in Kunming mouse at 10 mg/kg, po by LC-MS/MS analysis; assay type: ADME, organism-based; conditions: in vivo; method in brief: as §2

Row | SMILES | EC50 [1] | EC50 [2] | further results
1 | Cc1cc(C#N)cc(C)c1Oc1nc(Nc2ccc(C#N)cc2C(F)(F)F)nc2sccc12 | 1280 nM |  | 
2 | Cc1cc(C#N)cc(C)c1Oc1nc(Nc2ccc(C#N)c(F)c2)nc2sccc12 | 10.1 nM | 119 nM | 
3 | Cc1cc(/C=C/C#N)cc(C)c1Oc1nc(Nc2ccc(C#N)c(F)c2)nc2ccsc12 | 8.6 nM | 21.5 nM | EC50 [3]: < 3.62 nM; EC50 [4]: < 3.62 nM; EC50 [5]: 8.49 nM; EC50 [6]: 8.15 nM; EC50 [7]: 9.4 nM; EC50 [8]: 9.28 nM; IC50 [9]: > 50000 nM; Activity [10]: Non-Toxic; Activity [11]: Non-Toxic; Activity [12]: Non-Toxic; Activity [13]: Non-Toxic; Tmax [14]: 1.98 min; Tmax [15]: 30 min; Tmax [16]: 1.98 min; Tmax [17]: 60 min
4 | Cc1cc(C#N)cc(C)c1Oc1nc(Nc2ccc(C#N)c(F)c2)nc2c1COC2 | 2.99 nM | 274 nM | 
5 | Cc1cc(C#N)cc(C)c1Oc1nc(Nc2ccc(C#N)c(F)c2)nc2c1CSC2 | 20.7 nM | 611 nM | 
6 | Cc1cc(C#N)cc(C)c1Oc1ccnc(Nc2ccc(C#N)c(F)c2)n1 | 6.33 nM | 388 nM | 
7 | Cc1cc(C#N)cc(C)c1Oc1nc(Nc2ccc(C#N)c(F)c2)nc2ncsc12 | 3 nM | 131 nM | 
8 | Cc1cc(C#N)cc(C)c1Oc1nc(Nc2ccc(C#N)c(F)c2)nc2ccsc12 | 6.74 nM | 50.1 nM | 
9 | Cc1cc(/C=C/C#N)cc(C)c1Oc1nc(Nc2ccc(C#N)c(F)c2F)nc2ccsc12 | 8.92 nM | 1090 nM | 
10 | Cc1cc(C#N)cc(C)c1Oc1nc(Nc2ccc(C#N)c(F)c2)nc2c1CCC2 | 37.7 nM | 951 nM | 
11 | Cc1cc(C#N)cc(C)c1Oc1nc(Nc2ccc(C#N)cc2C(F)(F)F)nc2ccsc12 | 896 nM |  | 
12 | Cc1cc(/C=C/C#N)cc(C)c1Oc1nc(Nc2ccc(C#N)c(C(F)(F)F)c2)nc2sccc12 | 35.3 nM | 140 nM | 
13 | Cc1cc(C#N)cc(C)c1Oc1nc(Nc2ccc(C#N)c(F)c2)nc2c1SCC2 | 6.31 nM | 107 nM | 
14 | Cc1cc(C#N)cc(C)c1Oc1nc(Nc2ccc(C#N)c(F)c2)nc2c1CCCC2 | 11.3 nM | 180 nM | 
15 | Cc1cc(/C=C/C#N)cc(C)c1Oc1nc(Nc2ccc(C#N)cc2F)nc2sccc12 | 7.13 nM | 473 nM | 
16 | Cc1cc(/C=C/C#N)cc(C)c1Oc1nc(Nc2ccc(C#N)cc2C(F)(F)F)nc2sccc12 | 166 nM |  | 
17 | Cc1cc(/C=C/C#N)cc(C)c1Oc1nc(Nc2ccc(C#N)c(F)c2)nc2sccc12 | 7.64 nM | 33.4 nM | EC50 [3]: 5.55 nM; EC50 [4]: 7.36 nM; EC50 [5]: 26.3 nM; EC50 [6]: 35.7 nM; EC50 [7]: 29.7 nM; EC50 [8]: 32.8 nM

Row | SMILES | EC50 [1] | EC50 [2] | further results
18 | Cc1cc(C#N)cc(C)c1Oc1nc(Nc2ccc(C#N)c(F)c2)nc2cccc(F)c12 | 12.3 nM | 182 nM | 
19 | Cc1cc(C#N)cc(C)c1Oc1nc(Nc2ccc(C#N)c(C(F)(F)F)c2)nc2ccsc12 | 29.2 nM |  | 
20 | Cc1cc(C#N)cc(C)c1Oc1nc(Nc2ccc(C#N)cc2F)nc2sccc12 | 24 nM |  | 
21 | Cc1cc(C#N)cc(C)c1Oc1nc(Nc2ccc(C#N)c(C(F)(F)F)c2)nc2sccc12 | 44.9 nM |  | 
22 | Cc1cc(C#N)cc(C)c1Oc1cc(Cl)nc(Nc2ccc(C#N)c(F)c2)n1 | 48.9 nM | 898 nM | 
23 | Cc1cc(C#N)cc(C)c1Oc1nc(Nc2ccc(C#N)c(F)c2)nc2scnc12 | 3.72 nM | 162 nM | 
24 | Cc1cc(C#N)cc(C)c1Oc1nc(Nc2ccc(C#N)cc2F)nc2ccsc12 | 30.4 nM |  | 
25 | Cc1cc(C#N)cc(C)c1Oc1nc(Nc2ccc(C#N)c(F)c2F)nc2ccsc12 | 226 nM |  | 
26 | Cc1cc(/C=C/C#N)cc(C)c1Oc1nc(Nc2ccc(C#N)cc2F)nc2ccsc12 | 6.34 nM | 561 nM | 
27 | Cc1cc(/C=C/C#N)cc(C)c1Oc1nc(Nc2ccc(C#N)cc2C(F)(F)F)nc2ccsc12 | 24.5 nM | 48.4 nM | 
28 | Cc1cc(/C=C/C#N)cc(C)c1Oc1nc(Nc2ccc(C#N)c(C(F)(F)F)c2)nc2ccsc12 | 146 nM |  | 
29 | Cc1cc(/C=C/C#N)cc(C)c1Oc1nc(Nc2ccc(C#N)c(F)c2F)nc2sccc12 | 18.6 nM | 2350 nM | 
30 | Cc1cc(C#N)cc(C)c1Oc1nc(Nc2ccc(C#N)c(F)c2)nc2cc[nH]c12 | 2.89 nM | 29.4 nM | 
31 | Cc1cc(C#N)cc(C)c1Oc1nc(Nc2ccc(C#N)c(F)c2)nc2ccccc12 | 8.07 nM | 148 nM | 
32 | Cc1cc(C#N)cc(C)c1Oc1nc(Nc2ccc(C#N)c(F)c2F)nc2sccc12 | 40.3 nM |  | 
33 | O=C1Nc2ccc(Cl)cc2[C@@](C#CC2CC2)(C(F)(F)F)O1 [EFAVIRENZ] | 2.31 to 2.49 nM | 186 to 260 nM | 
34 | Cc1cc(C#N)cc(C)c1Oc1nc(Nc2ccc(C#N)cc2)nc(N)c1Br [ETRAVIRINE] | 2.55 to 3.13 nM | 32.2 to 37.9 nM | 
